Compounds with a hit are over-represented: about 4.1% of the library has one in this group of screens.
APP 5'UTR act: APP 5'UTR luciferase reporter activation | SH-SY5Y APP 5'UTR luciferase reporter, luminescence; zero percent = DMSO vehicle wells | activation, % at 2 µM | 190,000 tested, 1% active | AID 1276;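 active = activation above a set limit, based on mean plus 3 SD of controls, cut at about 140% in these data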
FLuc inhib CS: Photinus pyralis luciferase inhibition counter-screen; P08659; ATPLite firefly luciferase biochemical luminescence, 10 min; inhibition, % at 10 µM; 200,000 tested, 1.5% active;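 active = inhibition above about 50% when tested at 10 µM, limit read from the data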
STAT1 act: increases IFN-gamma driven STAT1 reporter signal; activation (% of control), % at 5.5 µM; NIH 3T3 STAT1-luciferase reporter, luminescence; 100% = IFN-gamma alone, no compound; 200,000 tested, 2.6% active;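 active = activation above the screen-wide mean activation plus 3 SD, cut at about 130% in these data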;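 also: raw ratio to IFN-gamma control signal so 100% means no change and 0% no light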
FLuc stim CS: firefly luciferase counter-screen for stimulation assays. P08659. ATPlite luciferase biochemical, luminescence, 10 min; 0 = ATP-free wells, 1 = DMSO control. activation factor at 10 µM. 200,000 tested, under 10 active. AID 1027;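 active = luciferase activation factor, scaled between plate controls, of at least 2 with compound at 10 µM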
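assay system = Luciferase/luciferin detection reagent, cell-free biochemical luciferase assay | also added = ATP substrate | times = 10 min post-reagent at room temperature | measured by = luminescence from luciferase reaction | measure = luciferase activation, seen as luminescence increase over controls | benchmarks = low control with PBS replacing ATP, high control enzyme plus ATP without compound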
NF-kB expr up: raises NF-kB expression in human neuronal cells. fold change at 12.5 µM. AID 1239. 190,000 tested, 1.6% active. NF-kB reporter expression; hits give high values; in the data active = fold change above about 3.3
Active calls of the source: *; . = no result given.

SMILES	APP 5'UTR act	FLuc inhib CS	STAT1 act	FLuc stim CS	NF-kB expr up
O=C1CCC(=O)N1c1nc2nc(-c3ccccc3)cc(=O)n2[nH]1	2	-6	100	1.1	1.1
COc1cccc(/C=N/NC(=O)c2ccc(=O)n(C)c2)c1O	-2	8	99	0.9	2
Cc1nc([N+](=O)[O-])cn1CC(=O)NCCCO	-6	-4	104	1	1.1
COCC(=O)Nc1sc2c(c1C(=O)OC)CCC(C)C2 (stereo unspecified)	12	2	111	1	1.1
Cc1ccc(Nc2cc(C)nn2-c2nc(C)cc(C)n2)cc1	-6	-2	95	1	1.1
O=C(Nc1nc2ccccc2[nH]1)C1CC1	10	4	124	1	0.94
c1ccc2sc(N3CCOCC3)nc2c1	29	9	117	0.9	1.3
Cc1ccc(C(=O)Nc2cc3ccccc3oc2=O)cc1	-66	87*	12	0.1	1.1
O=C(c1ccc(Br)cc1)c1cc([N+](=O)[O-])ccc1N1CCCCC1	-95	1	102	1	5*
c1ccc2c(COn3nnc4ccccc43)cccc2c1	110	4	128	1	3.4*
Cc1ccsc1C(=O)OCc1csc(-c2ccccc2)n1	195*	48	99	0.5	9.4*
O=C(Nc1ccc(CN2CCOCC2)cc1)c1cc2ccccc2o1	168*	60*	134*	0.4	2.9
Cc1cccc2cc(CN(Cc3cccs3)C3(c4nnnn4C4CCCC4)CCCC3)c(=O)[nH]c12	2	-8	96	1.1	1
COc1ccc(-c2nc(-c3cccc(C)c3)no2)cc1OC	3	0	138*	1	2.8
COC(=O)c1ccc(CO/N=C2\CCCc3nonc32)cc1	17	-2	139*	1	1.2
Brc1ccc(CSc2nnc(-c3cccnc3)o2)cc1	2	-8	109	1.1	1.1
COCCCNC(=O)C1CC(=O)N(C2CCCC2)C1 (stereo unspecified)	3	-8	100	1.1	1.1
COc1ccc2c(c1)CCc1c(C(=O)N3CCCCCC3)noc1-2	130	12	136*	0.9	3.4*
Cc1ccc(-c2ccc(=O)n(CC(=O)NCCCN3CCCCC3C)n2)cc1 (stereo unspecified)	4	-7	91	1.1	1
Cc1ccc(-c2nc(N/N=C/c3ccccc3[N+](=O)[O-])c3ccccc3n2)cc1	19	64*	124	0.4	1.1
CC(=O)Nc1cccc(/C(C)=N/NC(=O)c2cccs2)c1	7	11	140*	0.9	1.2
COc1cc(OC)cc(-c2nc3cc(C)ccc3o2)c1	114	25	158*	0.7	6.2*
CCOC(=O)c1c(NC(=O)c2c(-c3ccccc3)noc2C)sc(C)c1-c1ccccc1	-40	-6	136*	1.1	0.71
Cc1ccc(C(=O)/C=C\NCc2ccccc2)cc1	14	18	130*	0.8	1.8
CCN(CC)c1ccc(N=Cc2ccccc2[N+](=O)[O-])cc1	0	66*	97	0.3	1
SMILES	APP 5'UTR act	FLuc inhib CS	STAT1 act	FLuc stim CS	NF-kB expr up
Cn1c(N/N=C/c2c[nH]c3ccccc23)nc2ccccc21	81	38	120	0.6	2.2
Cc1ccc(-n2[nH]c(C)c(C=Nc3ccc(S(=O)(=O)Nc4nccs4)cc3)c2=O)cc1	0	21	102	0.8	0.91
COc1ccc(-c2cc(C(=O)c3c(N)n(C)c(=O)n(C)c3=O)c3ccccc3n2)cc1OC	11	62*	111	0.4	1.2
CS(=O)(=O)N1CCN(c2ccc(NC(=S)NC(=O)c3cccs3)cc2)CC1	14	4	100	1	1.2
Cc1ccc(/C=C/C2=NN(C)C(=O)CC2)cc1	153*	78*	123	0.2	4.5*
Cc1c(-n2c(O)c(C3=c4ccccc4=NC3=O)sc2=S)c(=O)n(-c2ccccc2)n1C	-5	3	102	1	0.97
O=C(N=Nc1c(O)[nH]c2ccccc12)c1cccs1	154*	89*	141*	0.1	5.6*
O=C(COc1ccc(Br)cc1Br)NC(=O)NC1CCCC1	44	8	142*	0.9	3.4*
COc1ccc(-c2cc(-c3ccccc3)c(C#N)c(S(C)(=O)=O)n2)cc1	10	-8	107	1.1	6.3*
COc1ccc(-c2nnc(SCC(=O)Nc3ccccc3OC)o2)cc1	117	6	101	0.9	4.1*
Cc1cccnc1Sc1c([N+](=O)[O-])ncn1C	2	-3	107	1	1.1
CCN(CC)CCNC(=O)c1cn(-c2ccccc2)nc1-c1cccs1	-9	-3	101	1	0.87

High-throughput results as filed in PubChem.
